Test results as given in ChEMBL document CHEMBL4622992, “New Polyaminoisoprenyl Antibiotics Enhancers against Two Multidrug-Resistant Gram-Negative Bacteria from Enterobacter and Salmonella Species” (J Med Chem, 2020).
Where a SMILES comes first, the peptide text is derived from it. Bridges are numbered along the chain shown (N, C = ends). [ ]: non-standard residue; d: D form. The star is where a group is joined. X1 = CC[C@H](C)CCCCC(=O)*; βNA = c1ccc2cc(N*)ccc2c1; Dab = NCC[C@H](N)C(=O)O

How the values were obtained:
Klebsiella aerogenes [1] = assay: Potentiation of chloramphenicol-induced antibacterial activity against Enterobacter aerogenes Ea289 assessed as ratio of the chloramphenicol alone MIC to […] in presence of MIC/4 level of compound incubated for 18 hrs; format: functional
Method in brief: (§1)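 Broth microdilution in MH broth, 10^5 CFU inoculum, two-fold antibiotic dilutions, with or without compound at MIC/4. MIC is the lowest concentration with no visible growth after 18 h at 37°C. Gain is antibiotic MIC alone divided by MIC with compound. MICs repeated in at least three independent experiments; up to 5% DMSO.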

[2] = Toxicity in CHO cells assessed as reduction in cell viability incubated for 24 hrs by WST1 assay; format: cell-based; details: Chinese hamster (Cricetulus griseus)
Method in brief: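 CHO-K1 cells in McCoy's 5A with 10% FCS, exposed in triplicate to 30–1200 μM compound for 24 h at 37°C. After PBS washes, 30 min in medium with 10% WST-1; absorbance at 450 nm. IC50 is the concentration giving 50% loss of viable cells.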

Klebsiella aerogenes [3] = assay: Potentiation of doxycycline-induced antibacterial activity against Enterobacter aerogenes Ea289 assessed as ratio of the doxycycline alone MIC to doxycycline MIC in presence of MIC/4 level of compound incubated for 18 hrs; format: functional; method in brief: as §1
Salmonella typhimurium [4] = assay: Potentiation of chloramphenicol-induced antibacterial activity against Salmonella enterica subsp. enterica serovar Typhimurium BN10055 assessed as ratio of the chloramphenicol alone MIC to […] in presence of MIC/4 level of compound incubated for 18 hrs; format: functional; method in brief: as §1
Salmonella typhimurium [5] = assay: Potentiation of nalidixic acid-induced antibacterial activity against Salmonella enterica subsp. enterica serovar Typhimurium BN10055 assessed as ratio of the nalidixic acid alone MIC to […] in presence of MIC/4 level of compound incubated for 18 hrs; format: functional; method in brief: as §1
Salmonella typhimurium [6] = assay: Potentiation of doxycycline-induced antibacterial activity against Salmonella enterica subsp. enterica serovar Typhimurium BN10055 assessed as ratio of the doxycycline alone MIC to doxycycline MIC in presence of MIC/4 level of compound incubated for 18 hrs; format: functional; method in brief: as §1
Salmonella typhimurium [7] = assay: Potentiation of erythromycin-induced antibacterial activity against Salmonella enterica subsp. enterica serovar Typhimurium BN10055 assessed as ratio of the erythromycin alone MIC to erythromycin MIC in presence of MIC/4 level of compound incubated for 18 hrs; format: functional; method in brief: as §1
Klebsiella aerogenes [8] = assay: Potentiation of erythromycin-induced antibacterial activity against Enterobacter aerogenes Ea289 assessed as ratio of the erythromycin alone MIC to erythromycin MIC in presence of MIC/4 level of compound incubated for 18 hrs
Klebsiella aerogenes [9] = assay: Potentiation of nalidixic acid-induced antibacterial activity against Enterobacter aerogenes Ea289 assessed as ratio of the nalidixic acid alone MIC to nalidixic acid MIC in presence of MIC/4 level of compound incubated for 18 hrs
Klebsiella aerogenes [10] = assay: Potentiation of chloramphenicol-induced antibacterial activity against Enterobacter aerogenes Ea289 assessed as efficiency index by measuring sum of gain factor for each test compound reported for chloramphenicol/nalidixic acid/doxycycline/erythromycin and divided by concentration of test compound; format: functional; details: pooled result: one value given for 2 cell lines, strains, targets or settings
Method in brief: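 Gain factors (antibiotic MIC alone / MIC with compound at MIC/4; broth dilution, 18 h, 37°C) for erythromycin, doxycycline, nalidixic acid and chloramphenicol are summed, then divided by the compound concentration used in the assay.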

[11] = Toxicity index, ratio of IC50 for toxicity in CHO cells to concentration of test compound causing at least 8 times decrease of MIC of almost 3 antibiotics (chloramphenicol/nalidixic acid/doxycycline/erythromycin ) against Enterobacter aerogenes Ea289; format: cell-based; details: hamster, pooled result: one value given for 2 cell lines, strains, targets or settings
Klebsiella aerogenes [12] = assay: Induction of cell transmembrane potential disruption in Enterobacter aerogenes Ea289 assessed as membrane potential by measuring fluorescence level at 100 uM by [DiSC3(5)] based assay (reference value: 0.2%)
Klebsiella aerogenes [13] = assay: Inhibition of AcrAB-TolC in Enterobacter aerogenes Ea289 assessed as retention of 1,2'diNA dye within bacterial membranes at 100 uM relative to control; parameters: scale not given: the % may be the effect or the level left
Method in brief: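 Stationary-phase cells at OD600 0.25 in potassium phosphate buffer pH 7.0 with CCCP 5 µM, loaded overnight with 1,2'-diNA 32 µM at 37°C, washed, compound added at 100 µM. Glucose 50 mM added at 300 s to energize efflux. Fluorescence (ex 370/em 420 nm) read every 30 s at 37°C; PAβN 100 µM as reference.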

Compound	Ratio (Klebsiella aerogenes [1])	IC50 at 24 h [2] [µM]	Ratio (Klebsiella aerogenes [3])	Ratio (Salmonella typhimurium [4])	Ratio (Salmonella typhimurium [5])	Ratio (Salmonella typhimurium [6])	Ratio (Salmonella typhimurium [7])	Ratio (Klebsiella aerogenes [8])	Ratio (Klebsiella aerogenes [9])	Activity_index (Klebsiella aerogenes [10])	selectivity ratio [11]	Activity (Klebsiella aerogenes [12]) [%]	Activity (Klebsiella aerogenes [13]) [%]
CC(C)=CCC/C(C)=C\CCC(C)=CCNCCN	4	32.3	8	8	64	32	32	128	8				
CC(C)=CCC/C(C)=C\CCC(C)=CCNCCCNCCCN	8	30.2	32	8	64	32	8	64	8	3.58	3.86		
CC(C)=CCCC(C)=CCNCCCN(C)CCCN	16	> 150	16	16	32	16		32	8	0.01	0.06		
CC(C)=CCCC(C)=CCNCCCN	8	> 150	16	8	32	16		32	8				
CCN(CC)CCCNCCCNCC=C(C)CCC=C(C)C	16	30.9	32	16	64	32	8	32	8	1.66	1.98		
CC(C)=CCC/C(C)=C\CCC(C)=CCNCCCCN	16	18.1	64	8	64	16	4	256	16				
CC(C)=CCC/C(C)=C\CCC(C)=CCNCCCCCN	16	38.4	64	8	16	16	2	32	8				
CC(C)=CCCC(C)=CCNCCCN1CCCC1=O	1	> 150	2	1	1	1	1	2	1				
CC(C)=CCCC(C)=CCNCCN	4	36.2	32	8	16	16	1	4	4				
CC(C)=CCCC(C)=CCNCCCN1CCCC1	1	> 150	2	2	4	2	1	1	2				
CC(C)=CCCC(C)=CCNCCCN1CCOCC1	1	> 150	2	2	1	2	1	1	1				
CC(C)=CCC/C(C)=C\CCC(C)=CCNCCCN1CCN(CCCN)CC1	8	33.8	128	8	64	32	4	128	32				
CC(C)=CCCC(C)=CCNCCCNCCCCNCCCN	8	> 150	16	16	64	16	2	4	16	0.57	4.8		
CC(C)=CCC/C(C)=C\CCC(C)=CCNCCCN(CCCN)CCCN	32	> 150	16	16	128	8	1	4	16	3.54	19.2		
CC(C)=CCC/C(C)=C\CCC(C)=CCNCCCN1CCCC1	16	85.3	32	16	128	32	16	64	16				
CC(C)=CCC/C(C)=C\CCC(C)=CCNCCNCCNCCNCCN	8	43.5	32	8	16	4	1	8	16	1.49	5.37		
CC[C@H](C)CCCCC(=O)N[C@@H](CCN)C(=O)N[C@H](C(=O)N[C@@H](CCN)C(=O)N[C@H]1CCNC(=O)[C@H]([C@@H](C)O)NC(=O)[C@H](CCN)NC(=O)[C@H](CCN)NC(=O)[C@H](CC(C)C)NC(=O)[C@@H](Cc2ccccc2)NC(=O)[C@H](CCN)NC1=O)[C@@H](C)O (X1-[Dab]T[Dab][Dab][Dab][dF]L[Dab][Dab]T; lactam 4-C)												14	
CC(C)=CCC/C(C)=C\CCC(C)=CCNCCCNCCCCNCCCN	16	143	16	32	64	8		8	32	1.61	9.15		
N=C(N)NCCC[C@H](NC(=O)[C@@H](N)Cc1ccccc1)C(=O)Nc1ccc2ccccc2c1 [PABETAN] (H-Phe-Arg-βNA)	16		16	8	64	16	8	8	8				25
CC(C)=CCC/C(C)=C\CCC(C)=CCNCCCN1CCOCC1	8	57.6	32	8	32	16	4	16	8				
CC(C)=CCC/C(C)=C\CCC(C)=CCNCCCN(C)CCCN	8	10.5	64	16	128	64	8	128	32	7.17	1.34		
CC(C)=CCC/C(C)=C\CCC(C)=CCNCCCN	16	32.1	64	32	128	32	64	256	16				
CC(C)=CCC/C(C)=C\CCC(C)=CCNCCCOCCCCOCCCN	4	> 150	8	4	16	8	4	2	2				
